The source made the active and inactive calls. The rule behind the calls is not given here.
Tests used:
[1] = molecular target: Ribosomal protein S6 kinase alpha-1 (Homo sapiens) (UniProt Q15418); assay: Inhibition of RSK1 Domain 1 ACT labeling site in human Huh-7 cells at 10 uM by KiNativ Profiling analysis relative to control; format: cell-based
[2] = molecular target: Tyrosine-protein kinase Fes/Fps (Homo sapiens, UniProt P07332); assay: Inhibition of FES K1 labeling site in human Huh-7 cells at 1 uM by KiNativ Profiling analysis relative to control; format: cell-based
[3] = molecular target: T1, Dual specificity mitogen-activated protein kinase kinase 6 (Homo sapiens) (UniProt P52564); assay: Inhibition of MAP2K6 Lys1 labeling site in human A-375 cells at 0.05 uM by KiNativ Profiling analysis relative to control; format: cell-based
T1 sequence (whole entry): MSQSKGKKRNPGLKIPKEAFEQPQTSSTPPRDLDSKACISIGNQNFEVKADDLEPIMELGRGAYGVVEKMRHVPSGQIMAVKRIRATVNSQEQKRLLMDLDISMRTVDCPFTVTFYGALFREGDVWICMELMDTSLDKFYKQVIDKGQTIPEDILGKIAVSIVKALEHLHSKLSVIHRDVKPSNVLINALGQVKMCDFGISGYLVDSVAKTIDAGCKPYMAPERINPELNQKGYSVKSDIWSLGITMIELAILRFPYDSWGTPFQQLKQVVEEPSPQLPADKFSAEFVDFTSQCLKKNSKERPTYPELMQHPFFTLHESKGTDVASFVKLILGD

[4] = Inhibition of KHS1 Lys2 labeling site in human A-375 cells at 5 uM by KiNativ Profiling analysis relative to control; settings: condition cancer
[5] = molecular target: SRSF protein kinase 2 (Homo sapiens) (UniProt P78362); assay: Inhibition of SRPK2 (unknown origin) at 10 uM by Ambit Kinomescan binding assay
[6] = molecular target: Mast/stem cell growth factor receptor Kit (Homo sapiens) (UniProt P10721); assay: Inhibition of KIT (unknown origin) at 10 uM by Ambit Kinomescan binding assay relative to control
[7] = molecular target: Mitogen-activated protein kinase 7 (Homo sapiens) (UniProt Q13164); assay: Inhibition of ERK5 (unknown origin) at 10 uM by Ambit Kinomescan binding assay
[8] = molecular target: DNA-dependent protein kinase catalytic subunit (Homo sapiens) (UniProt P78527); assay: Inhibition of PRKDC ATP labeling site harbouring KGGSWIQEINVAEKNWYPR in human Huh-7 cells at 10 uM by KiNativ Profiling analysis relative to control; format: cell-based
[9] = molecular target: Mitogen-activated protein kinase 14 (Homo sapiens, UniProt Q16539); assay: Inhibition of p38a in human Huh-7 cells at 10 uM by KiNativ Profiling analysis relative to control; format: cell-based
[10] = molecular target: Serine/threonine-protein kinase 38 (Homo sapiens) (UniProt Q15208); assay: Inhibition of NDR1 Lys1 labeling site in human Huh-7 cells at 1 uM by KiNativ Profiling analysis relative to control; format: cell-based
[11] = molecular target: Serine/threonine-protein kinase WNK2 (Homo sapiens) (UniProt Q9Y3S1); assay: Inhibition of Wnk2 Lys2 labeling site in human Huh-7 cell lysate at 1 uM by KiNativ Profiling analysis relative to control; format: subcellular
[12] = molecular target: Calcium/calmodulin-dependent protein kinase type II subunit alpha (Homo sapiens) (UniProt Q9UQM7); assay: Inhibition of CaMK2a Lys2 labeling site in human Huh-7 cell lysate at 1 uM by KiNativ Profiling analysis relative to control; format: subcellular
[13] = molecular target: STE20-like serine/threonine-protein kinase (Homo sapiens) (UniProt Q9H2G2); assay: Inhibition of SLK Lys1 labeling site in human Huh-7 cell lysate at 1 uM by KiNativ Profiling analysis relative to control; format: subcellular
[14] = molecular target: Cyclin-dependent kinase 11B (Homo sapiens) (UniProt P21127); assay: Inhibition of CDC2L1 (unknown origin) at 1 uM by Ambit Kinomescan binding assay relative to control
[15] = molecular target: Serine/threonine-protein kinase 38-like (Homo sapiens) (UniProt Q9Y2H1); assay: Inhibition of NDR2 Lys1 labeling site harbouring KDTGHIYAMKILR in human A-375 cells at 0.05 uM by KiNativ Profiling analysis relative to control; format: cell-based
[16] = molecular target: Mitogen-activated protein kinase kinase kinase 13 (Homo sapiens) (UniProt O43283); assay: Inhibition of LZK (unknown origin) at 1 uM by Ambit Kinomescan binding assay relative to control
[17] = molecular target: Microtubule-associated serine/threonine-protein kinase 4 (Homo sapiens) (UniProt O15021); assay: Inhibition of MAST4 Lys2 labeling site in human A-375 cells at 5 uM by KiNativ Profiling analysis relative to control; format: cell-based
In short: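 Live A375 melanoma cells were treated with compound at 5 or 0.5 μM, then lysed. Lysates were labeled with a lysine-reactive ATP or ADP-biotin probe. Read-out was the compound's protection of kinase labeling sites from probe labeling (KiNativ).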

[18] = molecular target: T2, Kinase suppressor of Ras 1 (Homo sapiens) (UniProt Q8IVT5); assay: Inhibition of KSR1 ACT labeling site harbouring SKNVFYDNGKVVITDFGLFGISGVVR in human A-375 cells at 5 uM by KiNativ Profiling analysis relative to control; format: cell-based
T2 sequence (whole entry): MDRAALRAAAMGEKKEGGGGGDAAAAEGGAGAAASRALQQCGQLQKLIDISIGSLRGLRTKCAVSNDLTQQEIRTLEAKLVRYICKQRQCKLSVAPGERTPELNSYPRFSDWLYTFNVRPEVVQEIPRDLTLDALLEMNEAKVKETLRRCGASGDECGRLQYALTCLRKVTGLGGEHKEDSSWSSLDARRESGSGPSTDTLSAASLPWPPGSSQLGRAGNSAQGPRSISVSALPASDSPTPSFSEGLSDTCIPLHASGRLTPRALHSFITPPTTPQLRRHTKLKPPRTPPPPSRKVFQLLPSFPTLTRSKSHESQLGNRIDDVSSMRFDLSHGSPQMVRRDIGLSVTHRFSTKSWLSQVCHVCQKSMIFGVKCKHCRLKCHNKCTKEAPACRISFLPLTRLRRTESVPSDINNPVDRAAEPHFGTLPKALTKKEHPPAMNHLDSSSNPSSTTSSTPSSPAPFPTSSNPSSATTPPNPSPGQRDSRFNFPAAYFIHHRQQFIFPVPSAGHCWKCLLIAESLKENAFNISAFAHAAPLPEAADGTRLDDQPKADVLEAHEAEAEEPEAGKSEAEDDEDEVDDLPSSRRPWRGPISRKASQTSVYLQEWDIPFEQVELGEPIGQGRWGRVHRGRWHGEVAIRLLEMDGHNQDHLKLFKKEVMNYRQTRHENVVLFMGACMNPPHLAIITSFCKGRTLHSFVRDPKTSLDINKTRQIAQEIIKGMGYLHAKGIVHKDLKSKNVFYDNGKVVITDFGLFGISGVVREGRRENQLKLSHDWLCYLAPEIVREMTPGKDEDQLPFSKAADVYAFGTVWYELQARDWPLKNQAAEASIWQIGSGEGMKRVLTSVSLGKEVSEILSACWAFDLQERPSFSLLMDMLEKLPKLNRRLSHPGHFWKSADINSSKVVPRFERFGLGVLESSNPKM

Chain of Mast/stem cell growth factor receptor Kit (Homo sapiens) (P10721 whole entry): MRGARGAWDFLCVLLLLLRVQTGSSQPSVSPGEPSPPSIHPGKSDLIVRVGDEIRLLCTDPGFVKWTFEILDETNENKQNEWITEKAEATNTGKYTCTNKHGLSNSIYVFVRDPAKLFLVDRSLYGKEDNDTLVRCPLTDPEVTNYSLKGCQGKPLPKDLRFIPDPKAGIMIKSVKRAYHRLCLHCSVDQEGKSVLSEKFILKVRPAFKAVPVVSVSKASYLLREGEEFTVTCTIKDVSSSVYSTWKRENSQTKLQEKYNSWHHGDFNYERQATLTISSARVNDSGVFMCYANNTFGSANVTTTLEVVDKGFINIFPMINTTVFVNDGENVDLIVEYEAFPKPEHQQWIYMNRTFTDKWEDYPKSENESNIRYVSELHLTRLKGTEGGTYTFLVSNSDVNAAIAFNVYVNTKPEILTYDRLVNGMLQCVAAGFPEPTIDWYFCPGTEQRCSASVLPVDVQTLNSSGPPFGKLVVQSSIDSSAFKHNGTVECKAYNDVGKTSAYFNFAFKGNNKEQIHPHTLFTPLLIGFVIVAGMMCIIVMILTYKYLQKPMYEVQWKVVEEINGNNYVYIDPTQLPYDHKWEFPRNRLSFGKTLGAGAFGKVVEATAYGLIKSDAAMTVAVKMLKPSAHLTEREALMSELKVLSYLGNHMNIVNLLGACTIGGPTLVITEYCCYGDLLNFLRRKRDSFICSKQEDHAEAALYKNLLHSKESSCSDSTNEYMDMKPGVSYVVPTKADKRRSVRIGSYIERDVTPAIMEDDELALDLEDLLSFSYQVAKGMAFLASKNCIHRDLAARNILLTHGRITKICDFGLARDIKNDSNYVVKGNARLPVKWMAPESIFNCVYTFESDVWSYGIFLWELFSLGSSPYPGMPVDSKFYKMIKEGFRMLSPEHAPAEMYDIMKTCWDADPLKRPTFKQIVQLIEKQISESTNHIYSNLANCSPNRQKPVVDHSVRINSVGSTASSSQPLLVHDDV
Chain of Mitogen-activated protein kinase kinase kinase 13 (Homo sapiens) (O43283 whole entry): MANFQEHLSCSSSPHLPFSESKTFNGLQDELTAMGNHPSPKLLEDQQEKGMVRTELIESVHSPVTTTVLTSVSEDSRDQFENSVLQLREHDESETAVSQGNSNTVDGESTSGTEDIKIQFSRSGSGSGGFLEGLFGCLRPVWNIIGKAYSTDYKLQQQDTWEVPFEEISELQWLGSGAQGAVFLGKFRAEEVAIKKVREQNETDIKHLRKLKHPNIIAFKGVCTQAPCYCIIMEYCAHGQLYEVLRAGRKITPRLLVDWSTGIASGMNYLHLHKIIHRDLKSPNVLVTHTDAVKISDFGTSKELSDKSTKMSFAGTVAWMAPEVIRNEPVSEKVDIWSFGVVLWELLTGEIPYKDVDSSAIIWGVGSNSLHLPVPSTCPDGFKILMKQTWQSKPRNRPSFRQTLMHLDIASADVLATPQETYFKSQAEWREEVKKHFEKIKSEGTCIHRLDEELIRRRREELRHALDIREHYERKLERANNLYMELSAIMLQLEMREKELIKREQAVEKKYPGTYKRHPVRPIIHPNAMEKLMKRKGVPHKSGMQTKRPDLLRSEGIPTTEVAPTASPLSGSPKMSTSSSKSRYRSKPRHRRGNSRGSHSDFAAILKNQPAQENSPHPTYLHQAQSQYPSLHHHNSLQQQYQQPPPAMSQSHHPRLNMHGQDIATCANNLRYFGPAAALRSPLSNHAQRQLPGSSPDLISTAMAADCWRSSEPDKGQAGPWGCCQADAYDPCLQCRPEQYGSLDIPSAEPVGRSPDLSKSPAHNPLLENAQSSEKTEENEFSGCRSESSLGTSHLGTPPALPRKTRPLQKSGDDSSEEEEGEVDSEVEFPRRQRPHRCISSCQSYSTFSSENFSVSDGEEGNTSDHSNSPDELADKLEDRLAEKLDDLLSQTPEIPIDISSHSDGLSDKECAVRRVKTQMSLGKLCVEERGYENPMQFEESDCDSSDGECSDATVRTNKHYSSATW
Chain of Microtubule-associated serine/threonine-protein kinase 4 (Homo sapiens) (O15021 whole entry): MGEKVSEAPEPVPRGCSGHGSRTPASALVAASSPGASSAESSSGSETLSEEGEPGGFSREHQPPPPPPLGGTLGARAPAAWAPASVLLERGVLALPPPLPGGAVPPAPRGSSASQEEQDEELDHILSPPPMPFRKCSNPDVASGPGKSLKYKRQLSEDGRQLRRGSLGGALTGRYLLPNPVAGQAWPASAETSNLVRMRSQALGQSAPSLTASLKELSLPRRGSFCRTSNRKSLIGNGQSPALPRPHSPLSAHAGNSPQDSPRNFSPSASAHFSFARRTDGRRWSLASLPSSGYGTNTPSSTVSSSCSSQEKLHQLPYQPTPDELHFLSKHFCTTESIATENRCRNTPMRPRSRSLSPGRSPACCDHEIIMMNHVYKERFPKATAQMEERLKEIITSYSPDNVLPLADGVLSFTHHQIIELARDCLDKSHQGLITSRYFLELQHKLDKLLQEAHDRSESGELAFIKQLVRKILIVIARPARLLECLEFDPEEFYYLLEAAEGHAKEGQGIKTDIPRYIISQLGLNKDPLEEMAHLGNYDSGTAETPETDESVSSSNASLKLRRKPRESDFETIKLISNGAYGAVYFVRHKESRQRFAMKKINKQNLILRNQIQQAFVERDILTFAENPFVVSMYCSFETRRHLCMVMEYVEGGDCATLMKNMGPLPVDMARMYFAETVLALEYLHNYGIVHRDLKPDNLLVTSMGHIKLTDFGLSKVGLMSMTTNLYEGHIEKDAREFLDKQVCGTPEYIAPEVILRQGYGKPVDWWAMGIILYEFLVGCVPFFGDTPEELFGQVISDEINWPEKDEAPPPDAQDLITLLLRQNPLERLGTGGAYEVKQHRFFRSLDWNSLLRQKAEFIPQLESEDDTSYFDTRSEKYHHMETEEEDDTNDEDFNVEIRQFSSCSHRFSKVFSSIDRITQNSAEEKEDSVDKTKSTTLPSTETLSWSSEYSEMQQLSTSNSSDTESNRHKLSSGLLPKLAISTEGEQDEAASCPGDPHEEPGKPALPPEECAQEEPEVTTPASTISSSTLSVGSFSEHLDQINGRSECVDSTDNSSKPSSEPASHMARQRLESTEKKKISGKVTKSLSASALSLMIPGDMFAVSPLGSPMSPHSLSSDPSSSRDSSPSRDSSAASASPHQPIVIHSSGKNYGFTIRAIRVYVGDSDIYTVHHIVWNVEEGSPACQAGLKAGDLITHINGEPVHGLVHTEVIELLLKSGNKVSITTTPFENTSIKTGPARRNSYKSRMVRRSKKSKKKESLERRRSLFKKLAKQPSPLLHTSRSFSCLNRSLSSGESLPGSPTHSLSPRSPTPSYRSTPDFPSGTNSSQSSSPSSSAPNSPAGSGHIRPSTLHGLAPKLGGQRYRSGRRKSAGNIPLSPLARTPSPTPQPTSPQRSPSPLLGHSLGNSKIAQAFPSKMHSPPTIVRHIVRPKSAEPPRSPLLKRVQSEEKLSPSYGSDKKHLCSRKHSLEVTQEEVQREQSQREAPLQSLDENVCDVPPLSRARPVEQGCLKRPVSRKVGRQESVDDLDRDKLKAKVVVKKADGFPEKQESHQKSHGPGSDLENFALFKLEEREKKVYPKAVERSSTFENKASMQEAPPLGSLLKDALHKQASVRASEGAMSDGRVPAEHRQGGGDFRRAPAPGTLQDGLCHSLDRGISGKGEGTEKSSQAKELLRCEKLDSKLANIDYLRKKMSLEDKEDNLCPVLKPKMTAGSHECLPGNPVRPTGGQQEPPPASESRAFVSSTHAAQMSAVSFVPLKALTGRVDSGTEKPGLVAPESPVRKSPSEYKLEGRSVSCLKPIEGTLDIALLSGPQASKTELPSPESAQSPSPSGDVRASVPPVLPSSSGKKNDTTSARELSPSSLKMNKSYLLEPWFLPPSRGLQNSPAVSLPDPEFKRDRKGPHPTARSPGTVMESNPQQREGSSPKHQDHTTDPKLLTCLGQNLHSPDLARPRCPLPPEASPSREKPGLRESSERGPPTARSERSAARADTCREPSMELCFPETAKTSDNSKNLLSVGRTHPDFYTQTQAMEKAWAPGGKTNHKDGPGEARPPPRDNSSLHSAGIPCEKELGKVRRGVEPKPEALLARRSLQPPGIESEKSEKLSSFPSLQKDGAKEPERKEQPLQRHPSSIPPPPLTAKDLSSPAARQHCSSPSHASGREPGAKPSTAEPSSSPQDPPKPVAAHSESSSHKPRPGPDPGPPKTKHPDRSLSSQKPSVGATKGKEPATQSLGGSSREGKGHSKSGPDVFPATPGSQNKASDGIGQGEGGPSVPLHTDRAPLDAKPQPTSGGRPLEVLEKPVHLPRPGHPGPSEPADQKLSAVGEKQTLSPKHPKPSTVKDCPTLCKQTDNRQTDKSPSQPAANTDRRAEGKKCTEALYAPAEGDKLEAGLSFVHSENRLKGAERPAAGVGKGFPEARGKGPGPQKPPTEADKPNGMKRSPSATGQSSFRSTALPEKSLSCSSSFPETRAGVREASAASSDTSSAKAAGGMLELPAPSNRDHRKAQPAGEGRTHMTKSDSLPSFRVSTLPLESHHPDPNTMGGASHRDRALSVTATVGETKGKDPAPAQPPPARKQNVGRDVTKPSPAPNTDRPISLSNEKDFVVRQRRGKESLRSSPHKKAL
Chain of Calcium/calmodulin-dependent protein kinase type II subunit alpha (Homo sapiens) (Q9UQM7 whole entry): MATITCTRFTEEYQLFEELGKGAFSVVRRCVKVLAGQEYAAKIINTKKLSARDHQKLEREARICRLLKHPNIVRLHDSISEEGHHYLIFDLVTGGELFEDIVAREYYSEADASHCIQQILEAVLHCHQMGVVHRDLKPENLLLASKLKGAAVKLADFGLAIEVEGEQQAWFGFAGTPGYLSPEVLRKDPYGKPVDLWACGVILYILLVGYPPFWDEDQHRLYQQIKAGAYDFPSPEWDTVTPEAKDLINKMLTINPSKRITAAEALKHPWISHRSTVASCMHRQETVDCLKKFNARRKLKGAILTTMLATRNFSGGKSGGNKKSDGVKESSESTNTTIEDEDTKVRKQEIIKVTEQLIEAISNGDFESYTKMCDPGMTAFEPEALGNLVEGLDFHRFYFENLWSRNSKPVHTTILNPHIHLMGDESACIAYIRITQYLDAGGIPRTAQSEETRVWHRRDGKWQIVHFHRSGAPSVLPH

CCN1CCN(Cc2ccc(NC(=O)c3ccc(C)c(Oc4ccnc5[nH]ccc45)c3)cc2C(F)(F)F)CC1
inhibition [1]: 3.4% | inhibition [2]: -4.5% | inhibition [3]: 4% | inhibition at 5 µM [4]: 42.8% | inhibition [5]: inactive | inhibition [6]: 0% | inhibition [7]: inactive | inhibition [8]: 1.9% | inhibition [9]: 98.5%

CNc1cc(Oc2cc(C(=O)Nc3cc(N4CCN(C)CC4)cc(C(F)(F)F)c3)ccc2C)ncn1
inhibition [10]: 16.4% | inhibition [11]: 2.7% | inhibition [12]: 0.7% | inhibition [13]: 3.9%

CCN1CCN(Cc2ccc(NC(=O)c3ccc(C)c(/C=C/c4cnc5[nH]ccc5c4OC)c3)cc2C(F)(F)F)CC1
inhibition [14]: 61% | inhibition [15]: 6% | inhibition [16]: 82% | inhibition [17]: -8.4% | inhibition [18]: 1.7%
